In experiment [1] the target is T1, Pancreatic alpha-amylase (Homo sapiens, UniProt P04746).
T1 sequence (P04746 whole entry): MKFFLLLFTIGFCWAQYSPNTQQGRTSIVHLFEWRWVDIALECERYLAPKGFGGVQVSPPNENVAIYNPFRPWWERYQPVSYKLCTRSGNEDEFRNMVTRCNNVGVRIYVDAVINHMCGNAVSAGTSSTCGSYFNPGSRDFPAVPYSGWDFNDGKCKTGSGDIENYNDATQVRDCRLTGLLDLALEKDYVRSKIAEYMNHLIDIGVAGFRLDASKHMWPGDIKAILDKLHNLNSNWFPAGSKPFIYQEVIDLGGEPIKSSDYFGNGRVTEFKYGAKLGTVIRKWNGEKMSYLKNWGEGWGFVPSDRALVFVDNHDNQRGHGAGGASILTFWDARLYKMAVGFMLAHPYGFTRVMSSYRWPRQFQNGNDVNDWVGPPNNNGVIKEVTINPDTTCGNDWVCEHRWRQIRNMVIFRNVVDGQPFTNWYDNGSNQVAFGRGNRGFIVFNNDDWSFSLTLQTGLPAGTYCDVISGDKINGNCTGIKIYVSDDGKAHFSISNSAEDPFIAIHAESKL
The experiment in a line: Inhibition of human pancreatic alpha-amylase assessed as hydrolysis of G3F by Dixon plot analysis.

Experiment [2] in a line: Inhibition of Escherichia coli MurC ligase after 15 mins by Malachite green assay.
Experiment [3] concerns the target T2, Alpha-amylase 1A (Homo sapiens, UniProt P0DUB6).
T2 sequence (P0DUB6 whole entry): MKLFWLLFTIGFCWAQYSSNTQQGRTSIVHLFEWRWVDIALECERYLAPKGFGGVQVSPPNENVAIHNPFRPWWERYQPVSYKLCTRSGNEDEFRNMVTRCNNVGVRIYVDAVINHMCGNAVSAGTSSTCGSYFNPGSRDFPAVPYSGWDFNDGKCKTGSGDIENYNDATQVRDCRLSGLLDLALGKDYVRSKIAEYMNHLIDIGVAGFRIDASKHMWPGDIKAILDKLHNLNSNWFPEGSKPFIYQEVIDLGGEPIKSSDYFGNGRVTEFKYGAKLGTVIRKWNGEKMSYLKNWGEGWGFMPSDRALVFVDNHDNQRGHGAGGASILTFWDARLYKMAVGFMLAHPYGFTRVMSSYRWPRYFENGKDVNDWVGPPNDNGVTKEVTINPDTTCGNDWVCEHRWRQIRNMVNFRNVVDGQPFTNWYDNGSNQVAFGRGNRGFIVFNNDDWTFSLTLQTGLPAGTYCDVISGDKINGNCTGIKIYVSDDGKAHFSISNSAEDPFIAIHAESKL
Put plainly: Inhibition of human salivary alpha-amylase using GalG2CNP as substrate by UV-Vis spectrophotometric analysis. Conditions: read-out: IC50.

For experiment [4], the target named is T2, Alpha-amylase 1A. Put plainly: Non-competitive inhibition of human salivary alpha-amylase using GalG2CNP as substrate assessed as CNP liberation by Lineweaver-Burk plot analysis. In a few lines:
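Same HSA/GalG2CNP system: 2 nM enzyme, 0.75-4 mM substrate, 50 mM MES pH 6.0 with Ca(OAc)2, NaCl, NaN3, 37°C, CNP followed continuously at 400 nm, inhibitor added from DMSO. Inhibition type was assigned from Lineweaver-Burk plots.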

In experiment [5] the target is T2, Alpha-amylase 1A. Put plainly: Inhibition of human salivary alpha-amylase using GalG2CNP as substrate assessed as CNP liberation by spectrophotometric analysis. The gist of the method: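 Chromogenic kinetic assay with 2 nM HSA and 0.75-4 mM GalG2CNP in 50 mM MES pH 6.0 with 5 mM Ca(OAc)2, 51.5 mM NaCl, 152 mM NaN3, 37°C. Substrate and inhibitor (DMSO dilutions) were premixed and the reaction started by adding enzyme. CNP release was followed continuously at 400 nm. IC50 was taken from a four-parameter logistic fit of fractional activity versus inhibitor level, three repeats.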

The nature of experiment [6]: Inhibition of malt alpha-amylase. The settings on record: concentration not given here.
The subject of experiment [7] is Escherichia coli. Put plainly: Inhibition of Escherichia coli MurC ligase assessed as residual activity at 100 uM after 15 mins by Malachite green assay.
In experiment [8] the target is T3, Alpha-amylase 1A (Homo sapiens) (UniProt P0DUB6).
T3 sequence (whole entry): T2 sequence (P0DUB6 whole entry)
Put plainly: Potency index, ratio of BAS 04880564 IC50 to compound IC50 for human salivary alpha-amylase.

The target of experiment [9] is T3, Alpha-amylase 1A (Homo sapiens). The experiment in a line: Competitive inhibition of human salivary alpha-amylase using GalG2CNP as substrate by Lineweaver-Burk plot analysis. The gist of the method:
(§1)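 Inhibition mode assigned from Lineweaver-Burk plots. Human salivary α-amylase (2 nM) started reactions containing GalG2CNP (0.75–4 mM) and inhibitor in DMSO, in 50 mM MES pH 6.0 with 5 mM Ca(OAc)2, 51.5 mM NaCl, 152 mM NaN3 at 37°C. Rates from continuous 400 nm absorbance of released CNP.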

For experiment [10], the target named is T1, Pancreatic alpha-amylase. Put plainly: Inhibition of human pancreatic alpha-amylase expressed in Pichia pastoris using amylase as substrate preincubated with substrate for 10 mins followed by protein addition measured every 5 mins.
The target of experiment [11] is T4, Pancreatic alpha-amylase (Homo sapiens) (UniProt P04746).
T4 sequence (whole entry): T1 sequence (P04746 whole entry)
Put plainly: Inhibition of human pancreatic alpha-amylase using CNPG3 as substrate by spectrophotometric analysis in presence of 40 mM G3F as donor compound and 25 mM 5FIdoF as acceptor compound relative to control.

Experiment [12] has as its target T1, Pancreatic alpha-amylase. The experiment in a line: Inhibition of human pancreatic alpha-amylase expressed in Pichia pastoris using amylase as substrate preincubated with substrate for 10 mins followed by protein addition measured every 5 mins by Dixon plot analysis.
Experiment [13] deals with T2, Alpha-amylase 1A. The experiment in a line: Inhibition of human salivary alpha-amylase using GalG2CNP as substrate.
Experiment [14] has as its target T1, Pancreatic alpha-amylase. Put plainly: Inhibition of human pancreatic alpha-amylase.
Experiment [15] has as its target T3, Alpha-amylase 1A (Homo sapiens). The experiment in a line: Mixed type inhibition of human salivary alpha-amylase using GalG2CNP as substrate by Lineweaver-Burk plot analysis. In a few lines: as §1

Molecules are shown by their SMILES. Calls of active or inactive are those of the source. The rule behind the calls is not given here.

By Ki is commonly meant the dissociation constant of the complex between target and ligand, obtained from inhibition or displacement. What is called IC50 is the concentration needed to halve the response being measured. Usually inhibition stands for the percentage by which the read-out fell short of the control.

Consider `CO[C@H]1[C@H](O)[C@@H](O)[C@@H](O[C@H]2[C@H](O)[C@@H](O)[C@@H](O[C@H]3[C@H](O)[C@@H](O)/C(=N\O)N[C@@H]3CO)O[C@@H]2CO)O[C@@H]1CO`, for which the Ki in experiment [1] turned out to be 25 µM.

For the compound `O=C(O)c1cc(Nc2nc(-c3ccc(O)cc3O)cs2)ccc1O`, the results for the IC50 in experiment [2] and in experiment [3] were 347 µM and 423 µM, respectively.

In the case of `O=C(OC[C@H]1O[C@@H](OC(=O)c2cc(O)c(O)c(O)c2)[C@H](OC(=O)c2cc(O)c(O)c(O)c2)[C@@H](OC(=O)c2cc(O)c(O)c(O)c2)[C@@H]1OC(=O)c1cc(O)c(O)c(O)c1)c1cc(O)c(O)c(O)c1` [PENTAGALLOYL GLUCOSE], the Ki in [4] was 2.6 µM. Further, in [5], the IC50 was 2.35 µM.

`COC1=C(O)C(=O)OC1C1COC(C)(C)O1` (stereo not given) registered an inhibition in experiment [6] of 0%.

In the case of `CN(C)c1ccc(Nc2nc(-c3ccc(O)cc3O)cs2)cc1`, the Activity in [7] was determined as 90%. The IC50 in experiment [3] worked out at 100 µM. The Ratio IC50 in experiment [8] was determined as 1.38. For the same compound, the Inhibition mode result in experiment [9] was “Active”.

As to `C[C@H]1O[C@H](O[C@H]2[C@H](O)[C@@H](O)[C@@H](O)O[C@@H]2CO)[C@H](O)[C@@H](O)[C@@H]1NC1=C[C@H](CO)[C@@H](O[C@H]2O[C@H](CO)[C@@H](O[C@H]3O[C@H](CO)[C@@H](O)[C@H](O)[C@H]3O)[C@H](O)[C@H]2O)[C@H](O)[C@H]1O`, in [10], the 50% inhibitory concentration (IC50) was 2.59 µM.

For the compound `OCC1OC(OC2C(O)C(O)C(F)OC2(F)CO)C(O)C(O)C1O` (stereo not given), in [11], the inhibition stood at 90%.

In the case of `C[C@H]1O[C@H](O[C@H]2[C@H](O)[C@@H](O)[C@@H](O[C@H]3[C@H](O)[C@@H](O)[C@@H](O[C@H]4[C@H](O)[C@@H](O)[C@@H](O[C@H]5[C@H](O)[C@@H](O)[C@@H](O)O[C@@H]5CO)O[C@@H]4CO)O[C@@H]3CO)O[C@@H]2CO)[C@H](O)[C@@H](O)[C@@H]1N[C@H]1C=C(CO)[C@@H](O[C@H]2O[C@H](CO)[C@@H](O[C@H]3O[C@H](C)[C@@H](N[C@H]4C=C(CO)[C@@H](O[C@H]5O[C@H](CO)[C@@H](O[C@H]6O[C@H](C)[C@@H](N[C@H]7C=C(CO)[C@@H](O[C@H]8O[C@H](CO)[C@@H](O[C@H]9O[C@H](C)[C@@H](N[C@H]%10C=C(CO)[C@@H](O)[C@H](O)[C@H]%10O)[C@H](O)[C@H]9O)[C@H](O)[C@H]8O)[C@H](O)[C@H]7O)[C@H](O)[C@H]6O)[C@H](O)[C@H]5O)[C@H](O)[C@H]4O)[C@H](O)[C@H]3O)[C@H](O)[C@H]2O)[C@H](O)[C@H]1O`, in [12], the inhibition constant Ki turned out to be 0.0416 µM.

Take `CC1OC(OC2C(CO)OC(O)C(O)C2O)C(O)C(O)C1NC1C=C(CO)C(OC2OC(CO)C(OC3OC(C)C(NC4C=C(CO)C(O)C(O)C4O)C(O)C3O)C(O)C2O)C(O)C1O` (stereo not given): the Ki in experiment [13] came to 0.7 µM.

Take `C[C@H]1O[C@H](O[C@H]2[C@H](O)[C@@H](O)[C@@H](OC[C@H]3O[C@@H](O)[C@H](O)[C@@H](O)[C@@H]3O)O[C@@H]2CO)[C@H](O)[C@@H](O)[C@@H]1N[C@H]1C=C(CO)[C@@H](O)[C@H](O)[C@H]1O`: in experiment [14], the Ki is 0.012 µM.

With `CC(=O)c1cccc(Nc2nc(-c3ccc(O)cc3O)cs2)c1`, the Activity in [7] was 83%. The inhibition result in [15] was “Active”. In addition, the concentration for half-maximal inhibition (IC50) in experiment [3] was 100 µM. In experiment [8], the Ratio IC50 stood at 1.38.

Regarding `C[C@H]1O[C@H](O[C@H]2[C@H](O)[C@@H](O)[C@@H](OC[C@H]3OC4(NC(=S)NC4=O)[C@H](O)[C@@H](O)[C@@H]3O)O[C@@H]2CO)[C@H](O)[C@@H](O)[C@@H]1N[C@H]1C=C(CO)[C@@H](O)[C@H](O)[C@H]1O` (stereo not given in full), the inhibitory constant (Ki) in [4] was found to be 0.19 µM.

The values above are taken from ChEMBL document CHEMBL3616379, “From carbohydrates to drug-like fragments: Rational development of novel α-amylase inhibitors” (Bioorg Med Chem, 2015).
